pIC50: −log10 of the molar value. In brackets after ≈: the same amount, converted by molar mass.
Legend:
[1] = biological target: T1, Dihydrofolate reductase (Bos taurus, UniProt P00376); test: Inhibition of bovine DHFR after 2 mins by spectrophotometry
T1 sequence (P00376 whole entry): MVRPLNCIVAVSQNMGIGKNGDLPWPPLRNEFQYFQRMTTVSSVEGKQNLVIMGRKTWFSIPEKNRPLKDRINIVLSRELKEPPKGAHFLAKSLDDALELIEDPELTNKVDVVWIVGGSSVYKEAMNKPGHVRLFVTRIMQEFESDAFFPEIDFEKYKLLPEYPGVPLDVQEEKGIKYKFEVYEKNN

[2] = system: SF-295; test: Cytotoxicity against human SF295 cells at 10 uM after 48 hrs by coulter counter analysis; format: functional; details: SF-295, 48 h, read-out: GI
[3] = system: CCRF-CEM; test: Cytotoxicity against human CCRF-CEM cells at 10 uM after 48 hrs by coulter counter analysis; format: functional; details: read-out: GI
[4] = system: Escherichia coli; test: Antimicrobial activity against Escherichia coli after 24 hrs by micro-dilution susceptibility method
[5] = system: UO-31; test: Cytotoxicity against human UO31 cells at 10 uM after 48 hrs by coulter counter analysis; format: functional; details: UO-31, 48 h, read-out: GI
[6] = system: Malme-3M; test: Cytotoxicity against human MALME-3M cells at 10 uM after 48 hrs by coulter counter analysis; format: functional; details: read-out: GI
[7] = system: NCI-H23; test: Cytotoxicity against human NCI-H23 cells at 10 uM after 48 hrs by coulter counter analysis; format: functional; details: NCI-H23, 48 h, read-out: GI
[8] = system: NCI-H522; test: Cytotoxicity against human NCI-H522 cells at 10 uM after 48 hrs by coulter counter analysis; format: functional; details: NCI-H522, 48 h, read-out: GI
[9] = system: SNB-19; test: Cytotoxicity against human SNB19 cells at 10 uM after 48 hrs by coulter counter analysis; format: functional; details: SNB-19, 48 h, read-out: GI
[10] = system: SK-MEL-5; test: Cytotoxicity against human SK-MEL-5 cells at 10 uM after 48 hrs by coulter counter analysis; format: functional; details: SK-MEL-5, 48 h, read-out: GI
[11] = system: SR; test: Cytotoxicity against human SR cells at 10 uM after 48 hrs by coulter counter analysis; format: functional; details: read-out: GI
[12] = Cytotoxicity against human EKVX cells at 10 uM after 48 hrs by coulter counter analysis; format: functional; details: read-out: GI
[13] = system: MOLT-4; test: Cytotoxicity against human MOLT4 cells at 10 uM after 48 hrs by coulter counter analysis; format: functional; details: MOLT-4, 48 h, read-out: GI
[14] = system: OVCAR-4; test: Cytotoxicity against human OVCAR4 cells at 10 uM after 48 hrs by coulter counter analysis; format: functional; details: OVCAR-4, 48 h, read-out: GI
[15] = system: Micrococcus luteus; test: Antimicrobial activity against Micrococcus luteus at 200 ug after 24 hrs by agar disc diffusion method; format: functional; details: read-out: DIZ
[16] = system: SNB-75; test: Cytotoxicity against human SNB75 cells at 10 uM after 48 hrs by coulter counter analysis; format: functional; details: SNB-75, 48 h, read-out: GI
[17] = system: SN12C; test: Cytotoxicity against human SN12C cells at 10 uM after 48 hrs by coulter counter analysis; format: functional; details: read-out: GI
[18] = Cytotoxicity against human NCI-ADR-RES cells at 10 uM after 48 hrs by coulter counter analysis; format: functional; details: read-out: GI
[19] = system: Pseudomonas aeruginosa; test: Antimicrobial activity against Pseudomonas aeruginosa at 200 ug after 24 hrs by agar disc diffusion method; format: functional; details: read-out: DIZ
[20] = system: RXF 393; test: Cytotoxicity against human RXF393 cells at 10 uM after 48 hrs by coulter counter analysis; format: functional; details: RXF 393, 48 h, read-out: GI
[21] = system: Staphylococcus aureus; test: Antimicrobial activity against Staphylococcus aureus after 24 hrs by micro-dilution susceptibility method; format: functional
Procedure, shortened: (§1)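 Broth microdilution in Müller-Hinton broth against S. aureus IFO 3060, B. subtilis IFO 3007, E. coli IFO 3301 and P. aeruginosa IFO 3448. These are the same standard strains used in the disc-diffusion primary screen. Compounds were solubilized in DMSO. MIC recorded as the minimal inhibitory concentration.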

[22] = system: Staphylococcus aureus; test: Antimicrobial activity against Staphylococcus aureus at 200 ug after 24 hrs by agar disc diffusion method; format: functional; details: read-out: DIZ
[23] = system: Escherichia coli; test: Antimicrobial activity against Escherichia coli at 200 ug after 24 hrs by agar disc diffusion method; format: functional; details: read-out: DIZ
[24] = system: Hs-578T; test: Cytotoxicity against human Hs578T cells at 10 uM after 48 hrs by coulter counter analysis; format: functional; details: read-out: GI
[25] = system: MCF7; test: Cytotoxicity against human MCF7 cells at 10 uM after 48 hrs by coulter counter analysis; format: functional; details: MCF7, 48 h, read-out: GI
[26] = system: PC-3; test: Cytotoxicity against human PC3 cells at 10 uM after 48 hrs by coulter counter analysis; format: functional; details: PC-3, 48 h, read-out: GI
[27] = system: IGROV-1; test: Cytotoxicity against human IGROV1 cells at 10 uM after 48 hrs by coulter counter analysis; format: functional; details: IGROV-1, 48 h, read-out: GI
[28] = system: NCI-H226; test: Cytotoxicity against human NCI-H226 cells at 10 uM after 48 hrs by coulter counter analysis; format: functional; details: NCI-H226, 48 h, read-out: GI
[29] = system: A549; test: Cytotoxicity against human A549/ATCC cells at 10 uM after 48 hrs by coulter counter analysis; format: functional; details: A549, 48 h, read-out: GI
[30] = system: A498; test: Cytotoxicity against human A498 cells at 10 uM after 48 hrs by coulter counter analysis; format: functional; details: A498, 48 h, read-out: GI
[31] = system: MDA-MB-435; test: Cytotoxicity against human MDA-MB-435 cells at 10 uM after 48 hrs by coulter counter analysis; format: functional; details: MDA-MB-435, 48 h, read-out: GI
[32] = system: Bacillus subtilis; test: Antimicrobial activity against Bacillus subtilis at 200 ug after 24 hrs by agar disc diffusion method; format: functional; details: read-out: DIZ
[33] = system: Bacillus subtilis; test: Antimicrobial activity against Bacillus subtilis after 24 hrs by micro-dilution susceptibility method; format: functional; procedure, shortened: as §1
[34] = system: UACC-62; test: Cytotoxicity against human UACC62 cells at 10 uM after 48 hrs by coulter counter analysis; format: functional; details: UACC-62, 48 h, read-out: GI
[35] = system: MDA-MB-231; test: Cytotoxicity against human MDA-MB-231 cells at 10 uM after 48 hrs by coulter counter analysis; format: functional; details: MDA-MB-231, 48 h, read-out: GI
[36] = system: HL-60(TB); test: Cytotoxicity against human HL-60(TB) cells at 10 uM after 48 hrs by coulter counter analysis; format: functional; details: HL-60, 48 h, read-out: GI
[37] = system: T47D; test: Cytotoxicity against human T47D cells at 10 uM after 48 hrs by coulter counter analysis; format: functional; details: read-out: GI
[38] = system: LOX IMVI; test: Cytotoxicity against human LOXIMVI cells at 10 uM after 48 hrs by coulter counter analysis; format: functional; details: read-out: GI
[39] = system: CAKI-1; test: Cytotoxicity against human Caki1 cells at 10 uM after 48 hrs by coulter counter analysis; format: functional; details: CAKI-1, 48 h, read-out: GI
[40] = system: RPMI-8226; test: Cytotoxicity against human RPMI8226 cells at 10 uM after 48 hrs by coulter counter analysis; format: functional; details: RPMI-8226, 48 h, read-out: GI

In the case of `COc1cc2nc(Sc3ncccc3C(=O)O)n(-c3ccccc3)c(=O)c2cc1OC`, the pIC50 [1] was 5.15, the inhibition of growth at 10 µM [2] was less than 10% and the inhibition of growth at 10 µM [3] was less than 10%. It also gave an MIC [4] of 2 µg/mL (≈ 4.59 µM), an inhibition of growth at 10 µM [5] of 12% and an inhibition of growth at 10 µM [6] of less than 10%. The inhibition of growth at 10 µM [7] was less than 10%, the inhibition of growth at 10 µM [8] was 11.4% and the inhibition of growth at 10 µM [9] was less than 10%. The inhibition of growth at 10 µM [10] was less than 10%, the inhibition of growth at 10 µM [11] was less than 10% and the inhibition of growth at 10 µM [12] was less than 10%. The inhibition of growth at 10 µM [13] was less than 10%, the inhibition of growth at 10 µM [14] was less than 10% and the zone of inhibition at 200 µg/disc [15] was 15 mm. The inhibition of growth at 10 µM [16] was less than 10%, the inhibition of growth at 10 µM [17] was less than 10% and the inhibition of growth at 10 µM [18] was less than 10%. The zone of inhibition at 200 µg/disc [19] was 8 mm, the inhibition of growth at 10 µM [20] was less than 10% and the MIC [21] was 4 µg/mL (≈ 9.19 µM). For the same molecule, the zone of inhibition at 200 µg/disc [22] was 20 mm, the zone of inhibition at 200 µg/disc [23] was 22 mm and the inhibition of growth at 10 µM [24] was less than 10%. The inhibition of growth at 10 µM [25] was less than 10%, the inhibition of growth at 10 µM [26] was less than 10% and the inhibition of growth at 10 µM [27] was less than 10%. It also gave an inhibition of growth at 10 µM [28] of 12%, an inhibition of growth at 10 µM [29] of less than 10% and an inhibition of growth at 10 µM [30] of less than 10%. The inhibition of growth at 10 µM [31] was less than 10%, the zone of inhibition at 200 µg/disc [32] was 22 mm and the MIC [33] was 4 µg/mL (≈ 9.19 µM). For the same molecule, the inhibition of growth at 10 µM [34] was less than 10%, the inhibition of growth at 10 µM [35] was less than 10% and the inhibition of growth at 10 µM [36] was less than 10%. For the same molecule, the inhibition of growth at 10 µM [37] was less than 10%, the inhibition of growth at 10 µM [38] was less than 10% and the inhibition of growth at 10 µM [39] was 17.7%. For the same molecule, the inhibition of growth at 10 µM [40] was less than 10%.

With `CCOC(=O)c1nc(N)sc1Sc1nc2ccc(C)cc2c(=O)n1-c1ccccc1` the pIC50 [1] was 6.00, the MIC [4] was 4 µg/mL (≈ 9.12 µM) and the zone of inhibition at 200 µg/disc [15] was 14 mm. It also gave a zone of inhibition at 200 µg/disc [19] of 12 mm, an MIC [21] of 2 µg/mL (≈ 4.56 µM) and a zone of inhibition at 200 µg/disc [22] of 24 mm. It also gave a zone of inhibition at 200 µg/disc [23] of 18 mm, a zone of inhibition at 200 µg/disc [32] of 26 mm and an MIC [33] of 2 µg/mL (≈ 4.56 µM).

`COc1cc2nc(Sc3cc([N+](=O)[O-])ccc3C(=O)O)n(-c3ccccc3)c(=O)c2cc1OC` showed a pIC50 [1] of 5.00, an MIC [4] of 2 µg/mL (≈ 4.17 µM) and a zone of inhibition at 200 µg/disc [15] of 8 mm. For the same molecule, the zone of inhibition at 200 µg/disc [19] was 8 mm, the MIC [21] was 8 µg/mL (≈ 16.7 µM) and the zone of inhibition at 200 µg/disc [22] was 18 mm. It also gave a zone of inhibition at 200 µg/disc [23] of 22 mm, a zone of inhibition at 200 µg/disc [32] of 20 mm and an MIC [33] of 4 µg/mL (≈ 8.34 µM).
